An excerpt weighted towards active compounds, which were near 2.5% of everything screened.
SENP8 block-1 – SENP8 protease inhibitors, primary screen, biochemical, luminescence; 330,000 tested, 1.2% active; purified SENP8, Z-RLRGG-aminoluciferin cleavage; inhibition, % at 10 µM; in the data active = inhibition above about 50%
SENP7 inh – SENP7 protease inhibitors, primary screen, biochemical, luminescence, uHTS; Sentrin-specific protease 7 (Homo sapiens), Q9BQF6; recombinant SENP7, Z-RLRGG-aminoluciferin luminescence, 40 min; inhibition, % at 5 µM; 330,000 tested, 1.5% active;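 active = inhibition above about 50% at the single test dose, limit read from the data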;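 also: plate controls were DMSO with enzyme for no effect and no enzyme buffer wells for full effect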
SENP8 block-2 – human SENP8 protease inhibitors, primary screen, biochemical, fluorescence, Nedd8 protein substrate, uHTS. Sentrin-specific protease 8 (Homo sapiens), Q96LD8. recombinant SENP8. inhibition, % at 20 µM. 360,000 tested, 0.64% active. AID 602440, 2012; in the data active = inhibition mostly above about 40%, no sharp cut-off; inactive = mostly below about 27%
SENP6 inh – SENP6 protease inhibitors, primary screen, biochemical, luminescence, uHTS. Sentrin-specific protease 6 (Homo sapiens), Q9GZR1. Recombinant SENP6 catalytic domain, aminoluciferin luminescence. inhibition, % at 10 µM. 330,000 tested, 1.8% active. AID 2599, 2010;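 active = inhibition above about 50% at the single tested dose, limit read from the data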;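 also: plate controls were DMSO wells with enzyme for no effect and DMSO wells lacking enzyme for full effect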
Target sequence (Q9GZR1 628-1112 limits assumed): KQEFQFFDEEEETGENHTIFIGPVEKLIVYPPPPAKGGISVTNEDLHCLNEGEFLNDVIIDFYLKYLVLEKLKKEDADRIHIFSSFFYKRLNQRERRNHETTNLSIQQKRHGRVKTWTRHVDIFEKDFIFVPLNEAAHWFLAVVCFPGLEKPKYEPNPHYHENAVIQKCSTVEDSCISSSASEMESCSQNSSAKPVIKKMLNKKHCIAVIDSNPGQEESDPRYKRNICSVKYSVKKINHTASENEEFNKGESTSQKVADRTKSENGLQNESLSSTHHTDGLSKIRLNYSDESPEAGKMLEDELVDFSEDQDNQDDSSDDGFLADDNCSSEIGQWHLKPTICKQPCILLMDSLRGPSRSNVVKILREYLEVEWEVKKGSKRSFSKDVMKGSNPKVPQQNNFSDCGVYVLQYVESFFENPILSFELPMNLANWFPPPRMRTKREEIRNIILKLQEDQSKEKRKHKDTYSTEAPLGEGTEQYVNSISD
SENP1 inh – human SENP1 catalytic domain inhibitors, primary screen, biochemical, FRET, uHTS; Sentrin-specific protease 1 (Homo sapiens), Q9P0U3; recombinant SENP1 catalytic domain, CyPet-SUMO1-YPet FRET cleavage; inhibition, % at 10 µM; 360,000 tested, 0.21% active; AID 624204, 2012;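 active = inhibition at least 30% at 10 µM, raw YFP signal under a set limit, fluorescence ratio 0.5 to 1.5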;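 also: 0% = enzyme with DMSO and 100% = no enzyme wells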
Target sequence (Q9P0U3 419-644 limits assumed): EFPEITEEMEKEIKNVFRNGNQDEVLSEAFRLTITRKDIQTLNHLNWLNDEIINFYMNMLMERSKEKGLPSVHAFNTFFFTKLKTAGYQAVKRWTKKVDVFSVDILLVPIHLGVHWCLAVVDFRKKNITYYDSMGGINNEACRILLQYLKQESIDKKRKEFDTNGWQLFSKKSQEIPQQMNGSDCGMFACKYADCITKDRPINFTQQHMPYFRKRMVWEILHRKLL
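material = recombinant human SENP1 catalytic domain, His6-tagged | quantity = 20 pM enzyme | reagent = 25 nM SUMO1 FRET substrate | compound dosing = 10 µM single point, 0.5% DMSO | timing = 50 min enzyme reaction, room temperature, light-protected | detection = FRET, CFP and YFP emission | control set = no-enzyme low, enzyme-DMSO high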
SENP8 conf – SENP8 protease inhibitors, retest, confirmation, biochemical, luminescence, single concentration; shares compounds with SENP7 inh; Recombinant SENP8, Z-RLRGG-aminoluciferin luminescence, 60 min; inhibition, % at 12.5 µM; 6,200 tested, 40% active; AID 488912, 2010;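 active = mean inhibition across replicates above about 50%, limit read from the data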
SENP6 confirm – SENP6 protease inhibitors, confirmation, biochemical, luminescence, single concentration | 6,200 tested, 58% active | recombinant SENP6, Z-RLRGG-aminoluciferin luminescence | AID 488915, 2010 | shares compounds with SENP7 inh | inhibition, % at 12.5 µM
SENP7 confirm – SENP7 protease inhibitors, retest, confirmation, biochemical, luminescence, single concentration; inhibition, % at 12.5 µM; AID 488917, 2010; 6,200 tested, 69% active; recombinant SENP7, Z-RLRGG-aminoluciferin luminescence, 40 min; shares compounds with SENP7 inh
Casp3 SENP sel – caspase-3 protease inhibitors, confirmation, selectivity assay for SENP inhibitor project, biochemical, single concentration; 6,200 tested, 60% active; inhibition, % at 12.5 µM; shares compounds with SENP7 inh; purified caspase-3, Z-DEVD-aminoluciferin luminescence, 60 min;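 active = mean inhibition above about 50%, limit read from the data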;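 also: plate controls were enzyme with DMSO for no effect and wells without caspase-3 for full effect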
Luc interf – luminescence interference (SENP counter-screen); shares compounds with SENP7 inh; Pre-incubated SENP8/Z-RLRGG-aminoluciferin, luciferase luminescence interference; inhibition, % at 12.5 µM; 6,200 tested, 39% active;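 active = mean inhibition above about 50% when retested at one dose, limit read from the data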;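 also: plate controls were DMSO wells with completed reaction for no effect and substrate without enzyme for full effect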
An asterisk follows results filed as active; i = inactive; · = no result given.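 The calls were made as follows, unless noted: active = mean inhibition above about 50% in the one-dose retest (limit read from the data); inactive = the rest.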

SMILES	SENP8 block-1	SENP7 inh	SENP8 block-2	SENP6 inh	SENP1 inh	SENP8 conf	SENP6 confirm	SENP7 confirm	Casp3 SENP sel	Luc interf
O=C(N/N=C/c1ccc(OC(=O)c2cccs2)cc1)c1ccccn1	12.6	73.8*	-16.6	21.2	4.0	8.3	14.8	2.1	7.4	1.4
Cc1oc2cc3oc(=O)c(CCC(=O)NCc4ccccn4)c(C)c3cc2c1C	-10.0	-12.0	-160.4	-12.6	-5.2	·	·	·	·	·
C/C(=N/OC(=O)c1c(F)cccc1F)c1nccs1	46.5	80.3*	16.7	82.8*	0.9	74.5*	75.3*	96.6*	64.6*	81.6*
CCCOc1ccc(C(=O)Nc2ccc3c(c2)OCO3)cc1	70.7*	89.1*	8.2	81.9*	-1.3	13.7	73.4*	80.4*	83.5*	19.4
Cn1c(=O)cc(SCC(=O)NCCC2=CCCCC2)c2ccc(Cl)cc21	0.2	5.8	14.0	-0.7	-2.3	·	·	·	·	·
N#Cc1c(N(CCO)CCO)nc(N)c2c(N)nc3c(c12)CC(=O)N3CC1CCCO1 (stereo not drawn)	67.5*	39.0	-408.0	-12.7	-37.5	-6.4	3.1	-5.9	1.1	3.1
CC(C)CC(N)c1csc(Nc2cc(Oc3ccccc3)ncn2)n1 (stereo not drawn)	·	·	1.7	·	-4.1	·	·	·	·	·
Cc1ccccc1C(=O)O/N=C(\N)Cc1cccs1	35.2	60.6*	6.4	50.6*	1.1	52.2*	49.2	81.3*	75.5*	55.1*
CCN(CC)c1ccc(C(=O)Nc2cccc(F)c2)cc1	59.3*	59.3*	-154.7	83.7*	-2.4	70.7*	74.1*	92.6*	63.7*	67.8*
Nc1nc(-c2ccccc2)cs1	-14.6	-13.3	13.5	-0.5	2.7	·	·	·	·	·
CC(CNc1ccccc1O)C(=O)O (stereo not drawn)	0.3	12.8	33.1	9.0	3.1	·	·	·	·	·
COc1ccc(NC(=O)c2cnn(-c3ccccc3)c2C)cc1	80.5*	89.7*	9.9	90.4*	0.5	-8.2	81.7*	96.7*	91.8*	56.0*
CCOC(=O)c1sc(NC(=S)NC(=O)c2ccc(OC)cc2)nc1C	-2.1	-7.7	0.1	-26.0	0.3	·	·	·	·	·
CC(C)(O)c1[nH]c2cc(F)ccc2c1C(C)(C)O	·	·	-29.0	·	-20.9	·	·	·	·	·
O=C(Nc1sc2c(c1C(=O)O)CCC2)c1ccc(F)cc1	80.8*	45.2	-84.2	86.9*	0.8	89.2*	89.5*	95.2*	91.0*	58.2*
O=C(Nc1ccc(S(=O)(=O)NCc2ccccc2)cc1)c1ccc(Br)o1	-3.4	-4.9	23.8	3.2	1.0	·	·	·	·	·
Cc1oc(/N=C/c2ccccc2)c(C#N)c1C	11.4	-4.3	21.4	31.1	-3.8	·	·	·	·	·
CCCCSc1nc2c(cnn2-c2ccccc2)c(=O)n1N	44.2	68.4*	15.5	81.7*	1.8	68.8*	66.6*	88.0*	62.9*	47.9
CCOc1ccc(/C=C/C(=O)CCC(=O)O)cc1	41.1	62.8*	6.5	70.0*	-0.3	65.8*	53.4*	84.5*	-0.3	72.1*
O=C(c1cc(-c2ccc(O)cc2)on1)N1CCCC1	13.8	7.3	9.8	39.5	6.8	·	·	·	·	·
CC(C)(C)c1ccc(OCCC(=O)OCC(=O)Nc2ccc(N3CCOCC3)cc2)cc1	-16.5	-19.3	13.8	-15.3	3.8	·	·	·	·	·
CN(c1ccccc1)c1ccc(/C=N/N2CCOCC2)cc1	34.2	30.8	-21.0	51.9*	0.3	44.3	43.3	79.0*	49.3	30.8
Nc1c(C(=O)NCc2ccc3c(c2)OCO3)c2nc3ccccc3nc2n1CCCN1CCOCC1	91.4*	4.1	-277.0	92.0*	-24.2	10.0	7.7	-3.3	2.7	-4.7
c1ccc(-c2cc(-c3ccccc3)ncn2)cc1	1.1	1.0	10.8	-12.7	0.9	·	·	·	·	·
CCCCC(=O)NC(=S)Nc1c(C)cc(Br)cc1C	2.7	7.6	16.2	1.9	2.4	·	·	·	·	·
SMILES	SENP8 block-1	SENP7 inh	SENP8 block-2	SENP6 inh	SENP1 inh	SENP8 conf	SENP6 confirm	SENP7 confirm	Casp3 SENP sel	Luc interf
COc1ccc(/C(N)=N/OC(=O)c2ccc3c(c2)OCO3)cc1OC	75.4*	84.1*	1.3	82.9*	3.1	-23.0	-11.7	18.8	24.0	2.2
C=CCNc1nc(Cl)nc(Nc2cc(Cl)ccc2OC)n1	0.3	-4.1	16.6	16.2	1.4	·	·	·	·	·
CC(=O)c1ccc(NC(=O)CSc2nnc(NC(=O)c3ccco3)s2)cc1	54.8*	46.7	-23.4	55.4*	1.1	8.6	10.4	14.8	13.4	6.9
CN(C)C(=O)c1cccc(-c2cnc3cccnn23)c1	·	·	i	·	-14.8	·	·	·	·	·
Cc1cc(C(=O)O/N=C(\N)c2ccncc2)ccc1[N+](=O)[O-]	17.8	57.5*	23.2	37.3	1.4	7.8	5.5	38.1	43.2	25.5
Cc1ccnc(NC(=O)c2ccc3c(c2)S(=O)(=O)c2ccccc2C3=O)c1	84.5*	92.4*	38.8	87.4*	1.8	11.0	5.8	97.1*	63.7*	13.1
CC(C)(C)C(=O)COC(=O)c1cccc(NC(=O)c2ccco2)c1	-6.5	2.8	17.6	-6.7	-1.3	·	·	·	·	·
O=C(N/N=C/c1ccc[nH]1)c1ccccc1OCc1ccc(F)cc1	8.9	-1.7	-272.2	4.0	-12.4	·	·	·	·	·
CS(=O)(=O)c1nc2c(cc1C#N)CCCC2	-5.4	-3.1	-6.8	-0.1	2.2	·	·	·	·	·
O=C(NNC(=O)c1ccccc1[N+](=O)[O-])c1cnccn1	-0.3	82.5*	17.8	-6.7	1.9	-8.9	-5.8	-5.2	6.8	0.7
Cc1ccnc(N2C(=O)c3ccccc3C2O)c1 (stereo not drawn)	81.4*	90.0*	-1.3	85.0*	-3.2	81.7*	82.1*	98.1*	95.8*	88.0*
